Activity calls are given as the source filed them. The rule behind the calls is not given here.
How the values were obtained:
[1] = tested on: Jurkat; assay: Induction of apoptosis in UV-A irradiated human Jurkat cells assessed as increase in number of damaged lysosomes after 6 to 24 hrs by acridine orange- based flow cytometry; format: functional, cell-based
Summary of the method: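 Lysosomal stability in Jurkat cells 6, 12 and 24 h after UV-A (2.5 J/cm²) with compound. Cells resuspended in RPMI-1640 with 1 µM acridine orange; flow cytometry, excitation 488 nm, emission in FL3. Mean ± SEM of three experiments.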

[2] = tested on: Jurkat; assay: Induction of lipid peroxidation in 2.5 J/cm'2 UV-A irradiated human Jurkat cells assessed as increase in TBARS formation after 24 hrs by thiobarbituric acid assay; format: functional, cell-based
Summary of the method: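 Lipid peroxidation measured as MDA–thiobarbituric acid adducts, with BHT added to samples; calibrated to a 1,1,3,3-tetraethoxypropane standard curve; protein by Peterson method.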

[3] = Phototoxicity in 2.5 J/cm'2 UV-A irradiated human NCTC-2544 cells after 72 hrs by MTT assay; format: functional, cell-based; conditions: NCTC-2544, light or radiation study
Summary of the method: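 HL-60 and Jurkat (8×10³/well, RPMI-1640) and MCF-7, LoVo, NCTC-2544 (5×10³/well; DMEM or Ham's F12) preincubated 18 h at 37 °C, 5% CO₂. Compound in DMSO diluted in HBSS pH 7.2, 30 min at 37 °C, then UV-A at 2.5 or 3.75 J/cm². Medium replaced, 72 h incubation, MTT read-out. IC50 as mean ± SEM of three experiments.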

[4] = Drug uptake in cytoplasm of human NCTC-2544 cells at 10 uM after 2 hrs by fluorescence microphotography; format: ADME, cell-based; conditions: nctc-2544, 2 h
Summary of the method: (§1)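 NCTC-2544 cells attached in Petri dishes, given compound at 10 μM for 2 h, washed with HBSS. Then 30 min with Rhodamine 123 (mitochondria), LysoTracker RED, CellMask Orange (plasma membrane) or ER-Tracker. Blue compound fluorescence overlaid on probe images by video-confocal microscopy.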

[5] = tested on: Jurkat; assay: Induction of apoptosis in 3.75 J/cm'2 UV-A irradiated human Jurkat cells assessed as late apoptotic cells at 10 uM after 24 hrs by Annexin-V-FITC and propidium iodide based flow cytometry (reference value: 2.9 %); format: functional
[6] = tested on: MCF7; assay: Phototoxicity in 2.5 J/cm'2 UV-A irradiated human MCF7 cells assessed as cell viability after 72 hrs by MTT assay in presence of radical scavenger NaN3; format: functional, cell-based
Summary of the method: (§2)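 MCF-7 cells given compound plus scavenger in HBSS, 30 min at 37 °C, then UV-A (2.5 J/cm², 365 nm lamp). Medium replaced; viability by MTT after 72 h. Means ± SEM of at least three independent experiments.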

[7] = tested on: Jurkat; assay: Induction of apoptosis in 3.75 J/cm'2 UV-A irradiated human Jurkat cells assessed as necrotic cells at 5 uM after 24 hrs by Annexin-V-FITC and propidium iodide based flow cytometry (reference value: 4.2 %); format: functional
[8] = tested on: MCF7; assay: Phototoxicity in 2.5 J/cm'2 UV-A irradiated human MCF7 cells assessed as cell viability after 72 hrs by MTT assay in presence of radical scavenger BHA; format: functional, cell-based; summary of the method: as §2
[9] = Drug uptake in lysosome of human NCTC-2544 cells at 10 uM after 2 hrs by fluorescence microphotography; format: ADME, cell-based; conditions: nctc-2544, 2 h; summary of the method: as §1

**Q.** Which Activity [1] does the source give for CCOC(=O)c1c2c(c(C)n1C)-c1c(cc(S(=O)(=O)c3ccccc3)c(=O)n1C)CC2 here?
**A.** Active

**Q.** And the Activity [2]?
**A.** Dose-dependent effect

**Q.** What about the IC50 [3] of the same compound?
**A.** 2400 nM

**Q.** And the Drug uptake [4]?
**A.** Active

**Q.** And the Activity [5]?
**A.** 21.4%

**Q.** What about the Activity [6] of the same compound?
**A.** inactive

**Q.** What about the Activity [7] of the same compound?
**A.** 4.5%

**Q.** What about the Activity [8] of the same compound?
**A.** inactive

**Q.** And the Drug uptake [9]?
**A.** Active

Reference: ChEMBL document CHEMBL2176901, “Pyrrolo[3,4-h]quinolinones a new class of photochemotherapeutic agents” (Bioorg Med Chem, 2011)
